Experimental data: ChEMBL document CHEMBL4049410, “Novel benzimidazolyl tetrahydroprotoberberines: Design, synthesis, antimicrobial evaluation and multi-targeting exploration” (2017)
In brackets after ≈: the same amount, converted by molar mass.

How the values were obtained:
Bacillus subtilis = experiment: Antibacterial activity against Bacillus subtilis after 24 hrs by two-fold serial dilution assay; type: functional
Procedure, shortened: (§1)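 Twofold serial broth dilution following NCCLS guidance, with Chloromycin, Norfloxacin and Fluconazole as positive controls. MIC in μM is the lowest concentration giving complete inhibition of visible bacterial or fungal growth.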

Proteus vulgaris = experiment: Antibacterial activity against Bacillus proteus ATCC 13315 after 24 hrs by two-fold serial dilution assay; type: functional; procedure, shortened: as §1
Pseudomonas aeruginosa = experiment: Antibacterial activity against Pseudomonas aeruginosa after 24 hrs by two-fold serial dilution assay; type: functional; procedure, shortened: as §1
Shigella dysenteriae = experiment: Antibacterial activity against Shigella dysenteriae after 24 hrs by two-fold serial dilution assay; type: functional
Escherichia coli [1] = experiment: Antibacterial activity against Escherichia coli DH52 after 24 hrs by two-fold serial dilution assay; type: functional; procedure, shortened: as §1
Staphylococcus aureus [2] = experiment: Antibacterial activity against methicillin-resistant Staphylococcus aureus N315 after 24 hrs by two-fold serial dilution assay; type: functional
Aspergillus flavus = experiment: Antifungal activity against Aspergillus flavus after 24 hrs by two-fold serial dilution assay; type: functional; procedure, shortened: as §1
Cyberlindnera jadinii = experiment: Antifungal activity against Candida utilis after 24 hrs by two-fold serial dilution assay; type: functional; procedure, shortened: as §1
Pichia norvegensis = experiment: Antifungal activity against Candida mycoderma after 24 hrs by two-fold serial dilution assay; type: functional; procedure, shortened: as §1
Escherichia coli [3] = experiment: Antibacterial activity against Escherichia coli JM109 after 24 hrs by two-fold serial dilution assay; type: functional; procedure, shortened: as §1
Saccharomyces cerevisiae = experiment: Antifungal activity against Saccharomyces cerevisiae after 24 hrs by two-fold serial dilution assay; type: functional; procedure, shortened: as §1
Micrococcus luteus = experiment: Antibacterial activity against Micrococcus luteus ATCC 4698 after 24 hrs by two-fold serial dilution assay; type: functional, NCTC 2665; procedure, shortened: as §1
Staphylococcus aureus [4] = experiment: Antibacterial activity against Staphylococcus aureus ATCC 25923 after 24 hrs by two-fold serial dilution assay; type: functional; procedure, shortened: as §1
Candida albicans = experiment: Antifungal activity against Candida albicans ATCC 76615 after 24 hrs by two-fold serial dilution assay; type: functional; procedure, shortened: as §1
Salmonella typhi = experiment: Antibacterial activity against Bacillus typhi after 24 hrs by two-fold serial dilution assay; type: functional, Salmonella enterica subsp. enterica serovar Typhi
[5] = Bacillus subtilis, 24 h, read-out: MIC
[6] = Pseudomonas aeruginosa, 24 h, read-out: MIC
[7] = Shigella dysenteriae, 24 h, read-out: MIC
[8] = Escherichia coli, DH52, 24 h, read-out: MIC
[9] = Staphylococcus aureus, N315, 24 h, read-out: MIC
[10] = Williopsis jadinii, 24 h, read-out: MIC
[11] = Pichia norvegensis, 24 h, read-out: MIC
[12] = Escherichia coli, JM109, 24 h, read-out: MIC
[13] = Saccharomyces cerevisiae, 24 h, read-out: MIC
[14] = Candida albicans, ATCC 76615, 24 h, read-out: MIC
[15] = Staphylococcus aureus, ATCC 25923, 24 h, read-out: MIC

Structure (SMILES) | MIC (Aspergillus flavus) | MIC (Cyberlindnera jadinii; [10]) | MIC (Pichia norvegensis; [11]) | MIC (Saccharomyces cerevisiae; [13]) | MIC (Staphylococcus aureus [4]) | MIC (Candida albicans; [14]) | MIC (Proteus vulgaris) | MIC (Escherichia coli [1]) | MIC (Micrococcus luteus) | MIC (Bacillus subtilis) | MIC (Pseudomonas aeruginosa) | MIC (Cyberlindnera jadinii) | MIC (Pichia norvegensis) | MIC (Escherichia coli [3]) | MIC (Candida albicans) | MIC (Saccharomyces cerevisiae) | also measured
COc1cc(-c2nc3ccccc3n2Cc2ccccc2F)c2c(c1O)CN1CCc3cc4c(cc3C1C2)OCO4 (configuration not stated) | 24.3 µM (≈ 13.4 µg/mL) | 9.7 µM (≈ 5.33 µg/mL) | 19.4 µM (≈ 10.7 µg/mL) | 58.2 µM (≈ 32 µg/mL) | 58.2 µM (≈ 32 µg/mL) | 24.3 µM (≈ 13.4 µg/mL) |  |  |  |  |  |  |  |  |  |  | MIC (Bacillus subtilis; [5]): 48.5 µM (≈ 26.7 µg/mL); MIC (Proteus vulgaris; Proteus vulgaris, ATCC 13315, 24 h, read-out: MIC): 38.8 µM (≈ 21.3 µg/mL); MIC (Pseudomonas aeruginosa; [6]): 58.2 µM (≈ 32 µg/mL); MIC (Shigella dysenteriae; [7]): 48.5 µM (≈ 26.7 µg/mL); MIC (Escherichia coli [1]; [8]): 38.8 µM (≈ 21.3 µg/mL); MIC (Staphylococcus aureus [2]; [9]): 24.3 µM (≈ 13.4 µg/mL); MIC (Escherichia coli [3]; [12]): 29.1 µM (≈ 16 µg/mL); MIC (Micrococcus luteus; Micrococcus luteus, NCTC 2665, 24 h, read-out: MIC): 29.1 µM (≈ 16 µg/mL)
COc1cc(-c2nc3ccccc3n2CCCCCCn2c3ccccc3c3ccccc32)c2c(c1O)CN1CCc3cc4c(cc3C1C2)OCO4 (configuration not stated) | 617.6 µM (≈ 427 µg/mL) | 618 µM (≈ 427 µg/mL) | 618 µM (≈ 427 µg/mL) | 741 µM (≈ 512 µg/mL) |  | 247 µM (≈ 171 µg/mL) | 617.6 µM (≈ 427 µg/mL) | 617.6 µM (≈ 427 µg/mL) | 741.1 µM (≈ 512 µg/mL) |  |  |  |  |  |  |  | MIC (Bacillus subtilis; [5]): 741 µM (≈ 512 µg/mL); MIC (Pseudomonas aeruginosa; [6]): 741 µM (≈ 512 µg/mL); MIC (Staphylococcus aureus [2]; [9]): 618 µM (≈ 427 µg/mL); MIC (Escherichia coli [3]; [12]): 618 µM (≈ 427 µg/mL)
COc1cc(-c2nc3ccccc3n2Cc2ccc(F)cc2)c2c(c1O)CN1CCc3cc4c(cc3C1C2)OCO4 (configuration not stated) | 50.2 µM (≈ 27.6 µg/mL) |  |  | 20.1 µM (≈ 11 µg/mL) |  |  | 25.1 µM (≈ 13.8 µg/mL) |  | 40.1 µM (≈ 22 µg/mL) | 20.1 µM (≈ 11 µg/mL) | 25.1 µM (≈ 13.8 µg/mL) | 60.2 µM (≈ 33.1 µg/mL) | 25.1 µM (≈ 13.8 µg/mL) | 25.1 µM (≈ 13.8 µg/mL) | 25.1 µM (≈ 13.8 µg/mL) |  | MIC (Escherichia coli [1]; [8]): 100 µM (≈ 55.1 µg/mL); MIC (Staphylococcus aureus [4]; [15]): 60.2 µM (≈ 33.1 µg/mL)
COc1cc(-c2nc3ccccc3n2Cc2ccc(F)cc2)c2c(c1O)CN1CCc3cc4c(cc3C1C2)OCO4.Cl (configuration not stated) | 182 µM |  |  |  | 109.2 µM |  | 182 µM | 182 µM | 182 µM | 182 µM | 182 µM | 182 µM | 218.4 µM | 182 µM | 182 µM | 36.4 µM | MIC (Shigella dysenteriae): 145.6 µM
COc1cc(-c2nc3ccccc3n2Cc2ccccc2F)c2c(c1O)CN1CCc3cc4c(cc3C1C2)OCO4.Cl (configuration not stated) | 803.8 µM |  |  |  |  |  | 20.9 µM | 20.9 µM | 20.9 µM | 33.5 µM | 67 µM | 12.6 µM | 10.5 µM | 20.9 µM | 20.9 µM | 83.8 µM | MIC (Salmonella typhi): 6.3 µM; MIC (Shigella dysenteriae): 50.2 µM
COc1cc(-c2nc3ccccc3n2Cc2cccc(F)c2)c2c(c1O)CN1CCc3cc4c(cc3C1C2)OCO4.Cl (configuration not stated) | 88.5 µM |  |  |  | 70.8 µM |  | 88.5 µM | 141.6 µM | 70.8 µM | 88.5 µM | 212.4 µM | 106.2 µM | 70.8 µM | 70.8 µM | 70.8 µM | 35.4 µM | 
COc1cc(-c2nc3ccccc3n2Cc2ccc(Cl)cc2)c2c(c1O)CN1CCc3cc4c(cc3C1C2)OCO4.Cl (configuration not stated) | 669.8 µM |  |  |  | 267.9 µM |  | 535.9 µM | 669.8 µM | 535.9 µM | 134 µM | 535.9 µM | 535.9 µM | 267.9 µM | 535.9 µM | 401.9 µM | 803.8 µM | MIC (Salmonella typhi): 201 µM
OC(Cn1cncn1)(Cn1cncn1)c1ccc(F)cc1F [FLUCONAZOLE] |  | 10.9 µM (≈ 3.34 µg/mL) | 26.1 µM (≈ 7.99 µg/mL) | 52.2 µM (≈ 16 µg/mL) |  |  |  |  |  |  |  |  |  |  |  |  | MIC (Aspergillus flavus; Aspergillus flavus, 24 h, read-out: MIC): 836 µM (≈ 256 µg/mL)
COc1cc(-c2nc3ccccc3n2Cc2cccc(F)c2)c2c(c1O)CN1CCc3cc4c(cc3C1C2)OCO4 (configuration not stated) | 24.3 µM (≈ 13.4 µg/mL) |  | 48.5 µM (≈ 26.7 µg/mL) | 24.3 µM (≈ 13.4 µg/mL) |  | 48.5 µM (≈ 26.7 µg/mL) | 38.8 µM (≈ 21.3 µg/mL) | 38.8 µM (≈ 21.3 µg/mL) | 19.4 µM (≈ 10.7 µg/mL) | 19.4 µM (≈ 10.7 µg/mL) | 48.5 µM (≈ 26.7 µg/mL) | 48.5 µM (≈ 26.7 µg/mL) |  | 29.1 µM (≈ 16 µg/mL) |  |  | MIC (Shigella dysenteriae; [7]): 116 µM (≈ 64 µg/mL); MIC (Staphylococcus aureus [2]): 12.2 µM (≈ 6.71 µg/mL); MIC (Staphylococcus aureus [4]; [15]): 48.5 µM (≈ 26.7 µg/mL)
